Measured values: ChEMBL document CHEMBL1125346, “Guanidinophenyl-substituted enol lactones as selective, mechanism-based inhibitors of trypsin-like serine proteases” (J Med Chem, 1992)

Tests used:
[1] = target: Chymotrypsinogen A (Bos taurus) (UniProt P00766); test: Time for which maximum percent inhibition persists was determined against alpha-chymotrypsin (17 nM); format: functional
Summary of the method: (§1)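 Enzyme incubated with excess lactone added from DMSO stock (final 10% DMSO); aliquots over 2 h diluted into substrate: chymotrypsin Suc-AAPF-pNA 315 µM, pH 7.2, 410 nm; t-PA Spectrozyme t-PA 0.2 mM, Tris-imidazole pH 8.4, 405 nm; HNE MeO-Suc-AAPV-pNA 150 µM, pH 7.4, 410 nm; plasmin Ts-GPK-pNA 157.4 µM, pH 7.8, 404 nm; thrombin Ts-GPR-pNA 75 µM, pH 8.0, 408 nm; trypsin Z-VGR-pNA 155 µM, pH 7.2, 404 nm. Activity given relative to a no-lactone control. Some runs used a 10-min substrate-free delay after dilution. ∞ means no recovery over 2 h.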

[2] = target: Chymotrypsinogen A (Bos taurus) (UniProt P00766); test: Time to reach maximum percent inhibition by the compound was determined against alpha-chymotrypsin (17 nM); format: functional
Summary of the method: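 α-Chymotrypsin with excess lactone (DMSO, 10% final) was sampled over 2 h into Suc-Ala-Ala-Pro-Phe-pNA (315 μM) in 0.2 M phosphate, pH 7.2. Absorbance at 410 nm gave the remaining activity versus a control without lactone. Minutes to maximal inhibition were taken.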

[3] = target: Chymotrypsinogen A (Bos taurus) (UniProt P00766); test: Maximum percent inhibition by the compound was determined against Chymotrypsinogen (17 nM); summary of the method: as §1
[4] = target: T1, Neutrophil elastase (Homo sapiens) (UniProt P08246); test: Maximum percent inhibition by the compound was determined against human neutrophil elastase (HNE); summary of the method: as §1
T1 sequence (whole entry): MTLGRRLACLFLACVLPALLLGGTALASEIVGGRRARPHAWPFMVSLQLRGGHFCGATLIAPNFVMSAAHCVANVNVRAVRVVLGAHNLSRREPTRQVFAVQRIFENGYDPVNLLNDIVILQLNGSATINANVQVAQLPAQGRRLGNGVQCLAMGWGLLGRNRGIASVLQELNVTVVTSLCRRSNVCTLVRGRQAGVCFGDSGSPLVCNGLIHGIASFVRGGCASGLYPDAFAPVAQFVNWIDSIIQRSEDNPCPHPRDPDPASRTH

[5] = target: T1, Neutrophil elastase (Homo sapiens); test: Time for which maximum percent inhibition persists was determined against human neutrophil elastase (HNE); format: functional; summary of the method: as §1
[6] = target: T1, Neutrophil elastase (Homo sapiens); test: Time to reach maximum percent inhibition by the compound was determined against human neutrophil elastase (HNE); format: functional
Summary of the method: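 HNE was incubated with excess lactone in 10% final DMSO. Aliquots drawn during 2 h went into MeO-Suc-Ala-Ala-Pro-Val-pNA (150 μM) in 0.1 M phosphate, 0.5 M NaCl, pH 7.4, read at 410 nm. Activity was set relative to a lactone-free control, and the time (min) to peak inhibition was noted.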

[7] = target: Plasminogen (Homo sapiens) (UniProt P00747); test: Time to reach maximum percent inhibition by the compound was determined against plasmin(625 nM); format: functional
Chain of Plasminogen (Homo sapiens) (P00747 97-580 limits assumed): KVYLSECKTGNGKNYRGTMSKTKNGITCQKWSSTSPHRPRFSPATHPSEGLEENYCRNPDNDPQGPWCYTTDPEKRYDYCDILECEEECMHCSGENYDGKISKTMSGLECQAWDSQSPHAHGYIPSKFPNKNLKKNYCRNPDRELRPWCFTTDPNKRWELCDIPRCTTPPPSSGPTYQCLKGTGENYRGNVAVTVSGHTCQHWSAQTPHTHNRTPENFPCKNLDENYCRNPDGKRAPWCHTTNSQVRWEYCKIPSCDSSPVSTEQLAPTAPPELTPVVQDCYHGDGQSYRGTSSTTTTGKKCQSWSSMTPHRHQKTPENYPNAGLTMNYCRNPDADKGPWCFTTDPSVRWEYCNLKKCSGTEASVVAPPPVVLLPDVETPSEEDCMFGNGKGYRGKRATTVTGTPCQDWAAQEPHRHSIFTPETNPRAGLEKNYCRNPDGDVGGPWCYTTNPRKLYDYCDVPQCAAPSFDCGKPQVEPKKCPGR
Chain of Plasminogen (Homo sapiens) (P00747 581-810 limits assumed): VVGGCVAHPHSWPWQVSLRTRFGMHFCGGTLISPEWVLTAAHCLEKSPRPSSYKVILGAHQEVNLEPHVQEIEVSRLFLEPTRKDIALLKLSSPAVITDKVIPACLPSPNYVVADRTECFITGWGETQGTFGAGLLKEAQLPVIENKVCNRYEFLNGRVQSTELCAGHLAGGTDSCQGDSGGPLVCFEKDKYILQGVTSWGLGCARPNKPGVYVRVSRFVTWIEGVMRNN
Summary of the method: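 Plasmin plus excess lactone (10% final DMSO) was sampled over 2 h into Ts-Gly-Pro-Lys-pNA (157.4 μM) in 0.05 M phosphate, pH 7.8. The slope at 404 nm, relative to an enzyme-only control, gave residual activity. Minutes needed to reach maximal inhibition were reported.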

[8] = target: Plasminogen (Homo sapiens) (UniProt P00747); test: Time for which maximum percent inhibition persists was determined against plasmin; format: functional; summary of the method: as §1
[9] = target: Plasminogen (Homo sapiens) (UniProt P00747); test: Maximum percent inhibition by the compound was determined against plasmin(625 nM); summary of the method: as §1
[10] = target: Tissue-type plasminogen activator (Homo sapiens) (UniProt P00750); test: Maximum percent inhibition by the compound was determined against Tissue plasminogen activator (19.4 nM); summary of the method: as §1
Chain of Tissue-type plasminogen activator (Homo sapiens) (P00750 36-562 limits assumed): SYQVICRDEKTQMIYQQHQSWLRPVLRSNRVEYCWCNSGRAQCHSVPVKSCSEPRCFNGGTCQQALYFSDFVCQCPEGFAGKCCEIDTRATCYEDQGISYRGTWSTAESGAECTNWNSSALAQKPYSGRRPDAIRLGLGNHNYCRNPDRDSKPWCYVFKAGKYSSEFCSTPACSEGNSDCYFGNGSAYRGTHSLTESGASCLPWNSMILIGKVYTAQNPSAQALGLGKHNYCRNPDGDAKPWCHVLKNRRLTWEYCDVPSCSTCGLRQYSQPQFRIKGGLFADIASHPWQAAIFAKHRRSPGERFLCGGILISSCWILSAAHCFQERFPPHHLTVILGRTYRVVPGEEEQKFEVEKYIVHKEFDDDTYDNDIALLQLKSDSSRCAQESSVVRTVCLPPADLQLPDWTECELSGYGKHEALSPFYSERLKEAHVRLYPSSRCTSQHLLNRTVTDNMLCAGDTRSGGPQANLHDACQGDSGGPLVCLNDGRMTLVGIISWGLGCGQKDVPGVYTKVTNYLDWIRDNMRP

[11] = target: Tissue-type plasminogen activator (Homo sapiens) (UniProt P00750); test: Time for which maximum percent inhibition persists was determined against Tissue plasminogen activator (19.4 nM); format: functional; summary of the method: as §1
[12] = target: Tissue-type plasminogen activator (Homo sapiens) (UniProt P00750); test: Time to reach maximum percent inhibition by the compound was determined against Tissue plasminogen activator (19.4 nM); format: functional
Summary of the method: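 Tissue plasminogen activator was exposed to excess lactone (10% final DMSO). Over 2 h, aliquots were diluted into Spectrozyme t-PA (0.2 mM) in Tris-imidazole, I 0.3, pH 8.4. Hydrolysis at 405 nm gave residual activity relative to an enzyme-only control. The time (min) to reach maximal percent inhibition was recorded.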

[13] = target: Prothrombin (Homo sapiens) (UniProt P00734); test: Time for which maximum percent inhibition persists was determined against thrombin (1.93 nM); format: functional; summary of the method: as §1
[14] = target: Prothrombin (Homo sapiens) (UniProt P00734); test: Time to reach maximum percent inhibition by the compound was determined against thrombin (1.93 nM); format: functional
Summary of the method: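 Thrombin was incubated with excess lactone (DMSO, 10% final). Aliquots over 2 h were diluted into Ts-Gly-Pro-Arg-pNA (75 μM) in 0.05 M phosphate, 0.01 M EDTA, 10 g/L PEG 8000, 10 mg/L aprotinin, pH 8.0, and read at 408 nm against a no-lactone control. Time to maximal inhibition was recorded.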

[15] = target: T2, Serine protease 1 (Bos taurus) (UniProt P00760); test: Substrate binding constant against trypsin
T2 sequence (whole entry): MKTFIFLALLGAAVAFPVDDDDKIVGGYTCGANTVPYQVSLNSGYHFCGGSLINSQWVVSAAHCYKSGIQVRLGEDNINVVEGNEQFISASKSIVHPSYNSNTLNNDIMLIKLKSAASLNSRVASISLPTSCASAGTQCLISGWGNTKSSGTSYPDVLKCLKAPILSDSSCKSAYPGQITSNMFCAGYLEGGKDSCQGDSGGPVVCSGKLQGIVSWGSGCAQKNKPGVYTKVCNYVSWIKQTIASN
Summary of the method: (§2)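 Competitive substrate assay: lactone (DMSO, final 10% v/v) and chromogenic substrate combined in buffer, enzyme added, absorbance followed to steady state. Turnover-corrected semilog plot gives kobs; I0 vs I0/kobs replot (eq 6) with separately determined Km yields Ki and ka. Where no burst was seen, Ki was estimated from Km(app) replots using 15-s initial velocities. Buffers and substrates as in incubation assay.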

[16] = target: T2, Serine protease 1 (Bos taurus); test: Second order rate constant against trypsin; summary of the method: as §2
[17] = target: T2, Serine protease 1 (Bos taurus); test: Time to reach maximum percent inhibition by the compound was determined against trypsin (14.6 nM); format: functional
Summary of the method: (§3)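 Trypsin was incubated with excess lactone added from DMSO stock (10% final DMSO). Aliquots taken over 2 h were diluted into Z-Val-Gly-Arg-pNA (155 μM) in 0.2 M phosphate, pH 7.2, and read at 404 nm. Activity came from the absorbance slope versus a no-lactone control. Reported are minutes to maximal inhibition and minutes it persisted; ∞ means no recovery within 2 h.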

[18] = target: T2, Serine protease 1 (Bos taurus); test: Time for which maximum percent inhibition persists was determined against trypsin (14.6 nM); format: functional; summary of the method: as §3
[19] = target: Prothrombin (Homo sapiens) (UniProt P00734); test: Maximum percent inhibition by the compound was determined against thrombin (1.93 nM); summary of the method: as §1
[20] = target: T2, Serine protease 1 (Bos taurus); test: Maximum percent inhibition by the compound was determined against trypsin (14.6 nM); summary of the method: as §1
[21] = target: T2, Serine protease 1 (Bos taurus); test: Acylation rate constant against trypsin; summary of the method: as §2
[22] = target: T3, Urokinase-type plasminogen activator (Homo sapiens, UniProt P00749); test: Time for which maximum percent inhibition persists was determined against Urokinase-type plasminogen activator e (300 nM); * =no enzyme activity was recovered over 2 h; format: functional
[23] = Ratio of initial inhibitor concentration to initial Chymotrypsinogen concentration
Summary of the method: (§4)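 Ratio I0/E0 of lactone to enzyme in the 2-h incubation assay; lactone added from DMSO stock to buffered enzyme (final 10% DMSO).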

[24] = Ratio of initial inhibitor concentration to initial HNE concentration; summary of the method: as §4
[25] = Ratio of initial inhibitor concentration to initial Plasmin concentration; summary of the method: as §4
[26] = Ratio of initial inhibitor concentration to initial t-PA concentration; summary of the method: as §4
[27] = Ratio of initial inhibitor concentration to initial thrombin concentration; summary of the method: as §4
[28] = Ratio of initial inhibitor concentration to initial trypsin concentration; summary of the method: as §4
[29] = Ratio of initial inhibitor concentration to initial urokinase concentration; summary of the method: as §4
[30] = target: T3, Urokinase-type plasminogen activator
[31] = target: T3, Urokinase-type plasminogen activator; remark: listed apart in the source
[32] = target: T3, Urokinase-type plasminogen activator; remark: listed apart in the source

TIME [1]: 0 h
TIME [2]: 0.75 h
inhibition [3]: 58%
inhibition [4]: 22%
TIME [5]: 0 h
TIME [6]: 0.25 h
TIME [7]: 0 h
TIME [8]: 0 h
inhibition [9]: 99%
inhibition [10]: 29%
TIME [11]: 0 h
TIME [12]: 0 h
TIME [13]: 0 h
TIME [14]: 0 h
Ks [15]: 0.23 µM
Rate [16]: 62 ka/Ks
TIME [17]: 0 h
TIME [18]: 0.75 h
inhibition [19]: 7%
inhibition [20]: 97%
Ka [21]: 14 min⁻¹
TIME [22]: No enzyme activity
Ratio [23]: 118 Io/Eo
Ratio [24]: 36 Io/Eo
Ratio [25]: 16 Io/Eo
Ratio [26]: 100 Io/Eo
Ratio [27]: 518 Io/Eo
Ratio [28]: 86 Io/Eo
Ratio [29]: 50 Io/Eo
Ks [30]: 0.33 µM
Rate [31]: 1180 ka/Ks
Ka [32]: 391 min⁻¹
Compound: C=C1CCC(c2ccc(NC(=N)N)cc2)C(=O)O1 (configuration not stated)
